Calls of active or inactive are those of the source. The rule behind the calls is not given here.
Tests used:
[1] = tested on: HUVEC; assay: Inhibition of growth factor-induced angiogenesis in HUVEC cells assessed as inhibition of in cell migration at 10^-5 uM after 4 hrs by fluorescence microscopy; type: functional, cell-based; settings: Homo sapiens
[2] = tested on: HUVEC; assay: Antiangiogenic activity against FGF2-induced HUVEC assessed as inhibition of cell proliferation at 10^-5 uM after 24 hrs; type: functional, cell-based; settings: Homo sapiens
[3] = tested on: HUVEC; assay: Growth inhibition of HUVEC cells after 20 hrs by MTT assay; type: cell-based; settings: Homo sapiens
In short: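 Primary HUVECs, passages 2–4, were seeded at 2 × 10⁴ cells/cm². After 24 h they were exposed to a range of concentrations (10 to 10⁻⁵ µM). After 20 h, MTT (0.5 mg/mL) was read. IC50 is the concentration giving a 50% viability drop versus untreated cells; 10 µM was the top concentration. Values are means ± SD of at least three independent experiments.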

[4] = tested on: HUVEC; assay: Antiangiogenic activity against FGF2-induced in HUVEC cells assessed as inhibition of capillary-like formation at 10^-5 uM after 18 hrs by Matrigel assay; type: functional, cell-based; settings: Homo sapiens
[5] = tested on: HUVEC; assay: Inhibition of growth factor-induced angiogenesis in HUVEC cells assessed as inhibition of cell migration at 10^-2 uM after 4 hrs by fluorescence microscopy; type: functional, cell-based; settings: Homo sapiens
[6] = tested on: HUVEC; assay: Antiangiogenic activity against FGF2-induced in HUVEC cells assessed as inhibition of morphological change at 10^-2 uM after 18 hrs by capillary-like formation assay; type: functional, cell-based; settings: Homo sapiens
[7] = tested on: HUVEC; assay: Antiangiogenic activity against FGF2-induced in HUVEC cells assessed as inhibition of capillary-like formation at 10^-2 uM after 18 hrs by Matrigel assay; type: functional, cell-based; settings: Homo sapiens
[8] = tested on: HUVEC; assay: Induction of apoptosis in HUVEC cells assessed as proapoptotic effect after 24 hrs by TUNEL assay; type: functional, cell-based; settings: Homo sapiens
[9] = tested on: Mus musculus; assay: Antiangiogenic activity against FGF2-induced C57/BL6 mouse assessed as inhibition of angiogenesis at 0.01 uM, sc after 7 days by Matrigel plug assay; type: functional, organism-based
In short: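 Matrigel with heparin, with or without FGF-2 200 ng/plug plus test agent 0.01 µM, injected subcutaneously into the dorsal area of C57/BL6 mice. Animals were killed after 7 days. Plugs were removed and steeped overnight at 4 °C in 0.1% Brij-35 in PBS. Hemoglobin content of the plugs was measured.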

[10] = tested on: HUVEC; assay: Antiangiogenic activity against FGF2-induced in HUVEC cells assessed as inhibition of capillary-like formation at 10^-3 uM after 18 hrs by Matrigel assay; type: functional, cell-based; settings: Homo sapiens
[11] = tested on: HUVEC; assay: Inhibition of growth factor-induced angiogenesis in HUVEC cells assessed as inhibition of cell migration at 10^-3 uM after 4 hrs by fluorescence microscopy; type: functional, cell-based; settings: Homo sapiens
[12] = tested on: HUVEC; assay: Antiangiogenic activity against FGF2-induced in HUVEC cells assessed as inhibition of morphological change at 10^-3 uM after 18 hrs by capillary-like formation assay; settings: Homo sapiens
[13] = tested on: HUVEC; assay: Antiangiogenic activity against FGF2-induced in HUVEC cells assessed as inhibition of morphological change at 10^-3 uM after 18 hrs by capillary-like formation assay; type: functional, cell-based; settings: Homo sapiens
[14] = tested on: HUVEC; assay: Antiangiogenic activity against FGF2-induced HUVEC assessed as inhibition of cell proliferation at 10^-3 uM after 24 hrs; type: functional, cell-based; settings: Homo sapiens
[15] = tested on: HUVEC; assay: Inhibition of growth factor-induced angiogenesis in HUVEC cells assessed as inhibition of cell migration at 10^-4 uM after 4 hrs by fluorescence microscopy; type: functional, cell-based; settings: Homo sapiens
[16] = tested on: HUVEC; assay: Antiangiogenic activity against FGF2-induced in HUVEC cells assessed as inhibition of capillary-like formation at 10^-4 uM after 18 hrs by Matrigel assay; type: functional, cell-based; settings: Homo sapiens
[17] = tested on: HUVEC; assay: Antiangiogenic activity against FGF2-induced HUVEC assessed as inhibition of cell proliferation at 10^-4 uM after 24 hrs; type: functional, cell-based; settings: Homo sapiens
[18] = tested on: HUVEC; assay: Antiangiogenic activity against FGF2-induced HUVEC assessed as inhibition of cell proliferation at 10^-2 uM after 24 hrs; type: functional, cell-based; settings: Homo sapiens

In the case of `CC[C@]1(O)C[C@@H]2CN(CCc3c([nH]c4ccccc34)[C@@](C(=O)OC)(c3cc4c(cc3OC)N(C)[C@H]3[C@@](O)(C(=O)OC)[C@H](OC(C)=O)[C@]5(CC)C=CCN6CC[C@]43[C@@H]65)C2)C1` [VINBLASTINE], the inhibition [1] is reported as “Active”, the Activity [2] is reported as “Active” and the IC50 [3] is reported as 0.049 µM. For the same compound, the Activity [4] was “Active”.
`O=c1cc(-c2ccc[nH]2)[nH]c2c1ccc1[nH]ccc12` gave an IC50 [3] of over 10 µM.
For `O=c1cc(-c2ccccc2)[nH]c2c1ccc1c2ccn1CC1CC1`, the inhibition [5] was “Active”, the IC50 [3] was 4.2 µM and the Activity [6] was “inactive”. For the same compound, the Activity [7] was “Active”, the Activity [8] was “Active” and the Activity [9] was “Active”.
`O=[N+]([O-])c1cccc(-c2cc(O)c3ccc4[nH]ccc4c3n2)c1` was tested, and the Activity [10] was “Active”, the inhibition [11] was “Active” and the Activity [12] was “Active”. For the same compound, the IC50 [3] was 0.45 µM, the Activity [13] was “Active” and the Activity [14] was “Active”. The Activity [8] was “Active” and the Activity [9] was “Active”.
`CCn1ccc2c3[nH]c(-c4ccccc4)cc(=O)c3ccc21` was tested, and the inhibition [5] was “Active”, the IC50 [3] was 8.1 µM and the Activity [6] was “inactive”. The Activity [7] was “Active” and the Activity [8] was “Active”.
`CCOC(=O)CCn1ccc2c3[nH]c(-c4ccccc4)cc(=O)c3ccc21` was tested, and the inhibition [5] was “Active”, the IC50 [3] was 5.7 µM and the Activity [6] was “Active”. The Activity [7] was “Active”, the Activity [8] was “Active” and the Activity [9] was “Active”.
In the case of `Oc1cc(-c2ccccc2)nc2c1ccc1[nH]ccc12`, the IC50 [3] is reported as 0.043 µM, the inhibition [15] is reported as “Active” and the Activity [16] is reported as “Active”. For the same compound, the Activity [17] was “Active”, the Activity [8] was “Active” and the Activity [9] was “Active”.
For `COc1cccc(-c2cc(O)c3ccc4[nH]ccc4c3n2)c1`, the inhibition [5] was “Active”, the Activity [18] was “Active” and the IC50 [3] was 5.8 µM. The Activity [8] was “Active”.
In the case of `Cc1cc2c(ccc3c(=O)cc(-c4ccccc4)[nH]c32)[nH]1`, the IC50 [3] is reported as over 10 µM.
Work on `Oc1cc(-c2cccs2)nc2c1ccc1[nH]ccc12` yielded an IC50 [3] of over 10 µM.

Source: ChEMBL document CHEMBL1641365, “Synthesis, in vitro and in vivo preliminary evaluation of anti-angiogenic properties of some pyrroloazaflavones” (Bioorg Med Chem, 2011)
